Molecules are shown by their SMILES. Converted amounts (≈) assume the structure as drawn. “And” between values parts separate entries of the source, which are not always exact repeats. Equal values may be shown once.

The record followed here is ChEMBL document CHEMBL1124512, “Synthesis of 3-deazaneplanocin A, a powerful inhibitor of S-adenosylhomocysteine hydrolase with potent and selective in vitro and in vivo antiviral activities” (1989).

Assay [1] has as its system Human respirovirus 3. Nature of the assay: Inhibitory dose against Parainfluenza type 3 viral strain Huebner C243 in H.Ep-2 cell line. The assay is classed as functional. The conditions noted are these: Human respirovirus 3, HEp-2; read-out: ID50 (the source's name).
Assay [2] concerns Human respirovirus 3. Nature of the assay: Viral rating activity against Parainfluenza type 3 viral strain Huebner C243 in H.Ep-2 cell line. In kind it is functional. A digest of the protocol: (§1)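 Virus rating is a weighted score combining the degree of inhibition of the virus-induced cytopathogenic effect with the degree of cytotoxicity. USAMRIID ratings were multiplied by 3 to convert them to the Ehrlich scale.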

The nature of assay [3]: Ratio of minimum toxic compound concentration to inhibitory dose against Parainfluenza type 3 viral strain Huebner C243 in H.Ep-2 cell line. The assay is classed as functional. A digest of the protocol: (§2)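 Selectivity index is the minimum toxic drug concentration (μg/mL) divided by the ID50 for inhibition of the virus-induced cytopathogenic effect.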
In assay [4] the test system is Mus musculus. Nature of the assay: In vivo anti-viral activity against Vaccinia tailpox mice model at dose 300 mg/kg (tested on 20 mice - Experiment 1). In kind it is functional.
Assay [5] has as its system Vaccinia virus. As to the kind of experiment: Inhibitory dose against vaccinia viral strain Lederle CA in vero cell line. In kind it is functional, Orthopoxvirus vaccinia.
Assay [6] relates to Vaccinia virus. As to the kind of experiment: Viral rating activity against vaccinia viral strain Lederle CA in vero cell line. In kind it is functional, Orthopoxvirus vaccinia. A digest of the protocol: as §1
A short description of assay [7]: Ratio of minimum toxic compound concentration to inhibitory dose against vaccinia viral strain Lederle CA in vero cell line. The assay is classed as functional. An outline of the steps:
as §2

Assay [8] has as its system Mus musculus. Nature of the assay: In vivo anti-viral activity against Vaccinia tailpox mice model at dose 300 mg/kg (tested on 20 mice - Experiment 2). In kind it is functional.
Assay [9] concerns Yellow fever virus. Nature of the assay: Inhibitory dose against yellow fever viral strain Asibi in vero cell line. The assay is classed as functional. The conditions noted are these: read-out: ID50 (the source's name).
The test system of assay [10] is Yellow fever virus. As to the kind of experiment: Viral rating of activity against yellow fever viral strain Asibi in vero cell line. In kind it is functional. A digest of the protocol: as §1
A short description of assay [11]: Ratio of minimum toxic compound concentration to inhibitory dose against yellow fever viral strain Asibi in vero cell line. In kind it is functional. A digest of the protocol:
as §2

Assay [12] concerns Mus musculus. Nature of the assay: In vivo anti-viral activity against Vaccinia tailpox mice model at dose 8 mg/kg (tested on 19 mice - Experiment 2). The assay is classed as functional.
In assay [13] the test system is Mus musculus. As to the kind of experiment: In vivo anti-viral activity against Vaccinia tailpox mice model at dose 8 mg/kg (tested on 20 mice - Experiment 1). The assay is classed as functional.
Assay [14] relates to Mus musculus. Nature of the assay: In vivo anti-viral activity against Vaccinia tailpox mice model at dose 4 mg/kg (tested on 20 mice - Experiment 2). The assay is classed as functional.
For assay [15], the system named is Vesicular stomatitis virus. As to the kind of experiment: (§3) Viral rating activity against vesicular stomatitis viral strain Indiana in L929 cell line. In kind it is functional. A digest of the protocol:
as §1

Assay [16] has as its system Vesicular stomatitis virus. The assay is described as §3. In kind it is functional. A digest of the protocol: as §1
The source holds these as a separate data set.

In assay [17] the test system is Yellow fever virus. As to the kind of experiment: Viral rating activity against yellow fever viral strain Asibi in vero cell line. The assay is classed as functional. An outline of the steps: as §1
In assay [18] the test system is Vesicular stomatitis virus. As to the kind of experiment: Inhibitory dose against vesicular stomatitis viral strain Indiana in L929 cell line. In kind it is functional.
The nature of assay [19]: Ratio of minimum toxic compound concentration to inhibitory dose against vesicular stomatitis viral strain Indiana in L929 cell line. In kind it is functional. A digest of the protocol: as §2

Consider `NC(=O)c1ncn([C@@H]2O[C@H](CO)[C@@H](O)[C@H]2O)n1` [RIBAVIRIN], for which the IC50 in the assay with Human respirovirus 3 [1] came to 17.5 µg/mL (≈ 71.7 µM). The VR in the assay with Human respirovirus 3 [2] amounted to 2.5. Moreover, the Selectivity index in [3] is 5.7.

`Nc1ncnc2c1ncn2[C@@H]1O[C@H](CO)[C@@H](O)[C@@H]1O` [VIDARABINE]: the Protection came out at 56% with Mus musculus [4] and 88% in the assay on Mus musculus [8]. In the assay on Vaccinia virus [5], the ID50 was 1 µg/mL and 1.8 µg/mL. The IC50 in the assay on Vaccinia virus [5] (Orthopoxvirus vaccinia, Vero, read-out: ID50 (the source's name)) came out at 2 µg/mL (≈ 7.48 µM). In addition, in the assay with Vaccinia virus [6], the VR was 3.7 and 4.2 and 3.6. Further, in [7], the Selectivity index is 16.3 and 32.2 and 17.9.

Take `c1c[se]cn1` [SELENAZOLE]: the IC50 with Yellow fever virus [9] was 3.3 µg/mL (≈ 25 µM). For the same molecule, the VR in the assay with Yellow fever virus [10] was 2.4. The Selectivity index in assay [11] worked out at 1.

For `Nc1nccc2c1ncn2C1C=C(CO)C(O)C1O` (stereo not drawn) [3-DEAZANEPLANOCIN A], the Protection in the assay with Mus musculus [12] is 84%; in the assay with Mus musculus [13], 74%; in the assay with Mus musculus [14] it was 82%. Moreover, the IC50 with Human respirovirus 3 [1] worked out at 0.05 µg/mL (≈ 0.191 µM); in the assay on Yellow fever virus [9] it was 1 µg/mL (≈ 3.81 µM); in assay [18] (read-out: ID50 (the source's name)), 0.3 µg/mL (≈ 1.14 µM). Besides, the VR in the assay with Human respirovirus 3 [2] was 3.6; in assay [15] it was 4.7; in assay [16], 3.6 and 4.2; in the assay with Yellow fever virus [17] it was 2.9; in the assay with Vaccinia virus [6], 3.1 and 5.4 and 4.5. Besides, the Selectivity index is 2 in [3] and 0.3 in [11]. Besides, in [18], the ID50 was 0.07 µg/mL and 0.2 µg/mL.

On to `Nc1nccc2c1ncn2[C@@H]1C[C@H](CO)[C@@H](O)[C@H]1O` [3-DEAZAARISTEROMYCIN A], for which, in [15], the VR is 3.1 and 3.2 and 3.5 and 3.3. In addition, the Selectivity index in assay [19] is 3.6 and 3.8 and 7.2.
